Experimental data published in PMC6427047 (Cell chemical biology, 2017).

Assays:
8 selected kinases = assay: Immunoblot validation of kinase degradation in MOLM-14 cells; type: cell-based, Human; conditions: pretreatment then 4-hour co-treatment with TL12-186
In short: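 MOLM-14 cells were exposed to test compound for 4 h, then lysed. Lysates were cleared by max-speed centrifugation at 4°C for 10 min. Protein was quantified by BCA and normalized. Samples were mixed with LDS sample buffer containing fresh 10% 2-mercaptoethanol and immunoblotted for the target kinases.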

[1] = test system: WT and CRBN−/− MOLM-14 and MOLT-4 cells; assay: 2-day proliferation assays, WT and CRBN−/− cells; type: cell-based, Human; conditions: CRBN−/− MOLM-14 and MOLT-4, 2-day
FLT3 = biological target: T1, FLT3 (Homo sapiens, UniProt P36888); assay: Immunoblot in MOLM-14 cells; type: cell-based
T1 sequence (P36888 610-943 limits assumed): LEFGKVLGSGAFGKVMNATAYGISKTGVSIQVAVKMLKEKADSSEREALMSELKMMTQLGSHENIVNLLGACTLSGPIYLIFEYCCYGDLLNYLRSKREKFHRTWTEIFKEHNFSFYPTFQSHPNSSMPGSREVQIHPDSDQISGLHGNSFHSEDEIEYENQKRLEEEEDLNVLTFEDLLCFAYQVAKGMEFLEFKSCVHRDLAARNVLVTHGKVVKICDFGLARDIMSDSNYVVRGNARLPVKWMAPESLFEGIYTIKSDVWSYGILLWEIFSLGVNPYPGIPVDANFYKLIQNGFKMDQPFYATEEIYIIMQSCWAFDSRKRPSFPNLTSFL

Q: For NS(=O)(=O)OC[C@@H]1C[C@@H](n2ccc3c(N[C@H]4CCc5ccccc54)ncnc32)C[C@@H]1O [MLN4924], which “effect of 4-hour pretreatment on TL12-186-induced kinase degradation” value (shortened to “effect of 4-hour pretreatment”) (8 selected kinases) is on record?
A: reverse the degradation effect of TL12-186

Q: How did the “inhibition of cellular proliferation in CRBN−/− cells” value [1] turn out when CC(C)S(=O)(=O)c1ccccc1Nc1nc(Nc2ccc(N3CCC(N4CCN(C)CC4)CC3)cc2)ncc1Cl [TL13-87] was run?
A: more potent inhibition of cellular proliferation relative to the degrader molecules

Q: Which “effect of 4-hour pretreatment” value (8 selected kinases) does the source give for CC(C)C[C@H](NC(=O)[C@H](CCc1ccccc1)NC(=O)CN1CCOCC1)C(=O)N[C@@H](Cc1ccccc1)C(=O)N[C@@H](CC(C)C)C(=O)[C@@]1(C)CO1 [carfilzomib] here?
A: reverse the degradation effect of TL12-186

Q: Which “rescue of TL12-186-induced FLT3 degradation by autophagy inhibition” value (FLT3) does the source give for CCN(CC)CCCC(C)Nc1ccnc2cc(Cl)ccc12 (centres unmarked) [chloroquine] here?
A: cannot significantly rescue the degradation of FLT3

Q: For Nc1cccc2c1C(=O)N(C1CCC(=O)NC1=O)C2=O (centres unmarked) [pomalidomide], which “effect of 4-hour pretreatment” value (8 selected kinases) is on record?
A: reverse the degradation effect of TL12-186
